Test results published in ChEMBL document CHEMBL2380216, “Design and selection parameters to accelerate the discovery of novel central nervous system positron emission tomography (PET) ligands and their application in the development of a novel phosphodiesterase 2A PET ligand” (J Med Chem, 2013).
One block for each molecule: values may come before it. The source made the active and inactive calls. The calls are words filed in the database; no cut-off is given here.

Tests used:
[1] = Apparent permeability across apical to basolateral side in dog RRCK cells; format: ADME, cell-based, Canis lupus familiaris, MDCKII-LE; conditions: MDCK
[2] = Ratio of total drug level in brain to plasma in Wistar Han rat at 1 mg/kg, iv after 2 hrs; format: ADME, organism-based; design: dose 1 mg/kg, route intravenous
Outline: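 Wistar-Han rats received a single 1 mg/kg IV dose. Total drug levels in brain and plasma were determined from pharmacokinetics over 0−2 h post-dose and expressed as a ratio.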

[3] = Fraction unbound in human plasma; format: ADME, cell-free
[4] = Fraction unbound in rat brain; format: ADME, tissue-based
[5] = Fraction unbound in rat plasma; format: ADME, cell-free
[6] = molecular target: Dual specificity calcium/calmodulin-dependent 3',5'-cyclic nucleotide phosphodiesterase 1B (Homo sapiens, UniProt Q01064); test: Inhibition of PDE1B (unknown origin)
[7] = molecular target: cAMP and cAMP-inhibited cGMP 3',5'-cyclic phosphodiesterase 10A (Homo sapiens, UniProt Q9Y233); test: Inhibition of PDE10A (unknown origin)
[8] = molecular target: 3',5'-cyclic-AMP phosphodiesterase 4D (Homo sapiens, UniProt Q08499); test: Inhibition of PDE4D (unknown origin)
[9] = molecular target: cGMP-inhibited 3',5'-cyclic phosphodiesterase 3A (Homo sapiens, UniProt Q14432); test: Inhibition of PDE3A (unknown origin)
[10] = system: Cynomolgus monkey; test: Binding affinity to PDE2A in cynomolgus monkey striatum at 215 MBq, iv measured for 90 mins by PET analysis; format: functional, organism-based; conditions: Macaca fascicularis, 215 M, tested as the 18F-labelled form
Outline: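 Two male cynomolgus monkeys, 5–6 years old, were fasted overnight and premedicated with ketamine (10 mg/kg IM) and glycopyrrolate (0.01 mg/kg IM). They were then intubated and kept under isoflurane (1.5−2.0% in oxygen). Tracer was an IV bolus via the saphenous vein, targeting 37 MBq/kg. A 90 min dynamic scan followed. Striatal binding potential was derived by a simplified reference tissue model, with cerebellum as the reference region.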

[11] = molecular target: 3',5'-cyclic-AMP phosphodiesterase 7B (Homo sapiens, UniProt Q9NP56); test: Inhibition of PDE7B (unknown origin)
[12] = molecular target: cGMP-specific 3',5'-cyclic phosphodiesterase (Homo sapiens, UniProt O76074); test: Inhibition of PDE5A (unknown origin)
[13] = molecular target: High affinity cAMP-specific and IBMX-insensitive 3',5'-cyclic phosphodiesterase 8B (Homo sapiens, UniProt O95263); test: Inhibition of PDE8B (unknown origin)
[14] = molecular target: High affinity cGMP-specific 3',5'-cyclic phosphodiesterase 9A (Homo sapiens, UniProt O76083); test: Inhibition of PDE9A (unknown origin)
[15] = molecular target: cGMP-dependent 3',5'-cyclic phosphodiesterase (Homo sapiens, UniProt O00408); test: Inhibition of full length recombinant human PDE2A expressed in Sf21 cells using [3H]-cGMP as substrate by scintillation proximity assay
[16] = Drug uptake in cynomolgus monkey skull at 215 MBq, iv measured for 90 mins by PET analysis; format: ADME, organism-based, Macaca fascicularis; conditions: in vivo, 1.5 h
Outline: (§1)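 Male cynomolgus monkeys (n=2, 5–6 years) were fasted overnight and given ketamine 10 mg/kg IM plus glycopyrrolate 0.01 mg/kg IM. They were intubated and maintained under isoflurane (1.5−2.0% in O2). The radiotracer was given as an IV saphenous bolus targeting 37 MBq/kg. A 57Co transmission scan provided attenuation/scatter correction. A 90 min dynamic acquisition was binned into 16 frames (5×1, 5×5, 6×10 min).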

[17] = Drug uptake in cynomolgus monkey caudate nucleus at 215 MBq, iv measured for 90 mins by PET analysis; format: ADME, organism-based, Macaca fascicularis; conditions: in vivo, 1.5 h; outline: as §1
[18] = system: Putamen; test: Drug uptake in cynomolgus monkey putamen at 215 MBq, iv measured for 90 mins by PET analysis; format: ADME, organism-based, Macaca fascicularis; conditions: in vivo, 1.5 h; outline: as §1
[19] = Drug uptake in cynomolgus monkey cerebellum at 215 MBq, iv measured for 90 mins by PET analysis; format: ADME, organism-based, Macaca fascicularis; conditions: in vivo, 1.5 h; outline: as §1

Sequence of High affinity cGMP-specific 3',5'-cyclic phosphodiesterase 9A (O76083 whole entry): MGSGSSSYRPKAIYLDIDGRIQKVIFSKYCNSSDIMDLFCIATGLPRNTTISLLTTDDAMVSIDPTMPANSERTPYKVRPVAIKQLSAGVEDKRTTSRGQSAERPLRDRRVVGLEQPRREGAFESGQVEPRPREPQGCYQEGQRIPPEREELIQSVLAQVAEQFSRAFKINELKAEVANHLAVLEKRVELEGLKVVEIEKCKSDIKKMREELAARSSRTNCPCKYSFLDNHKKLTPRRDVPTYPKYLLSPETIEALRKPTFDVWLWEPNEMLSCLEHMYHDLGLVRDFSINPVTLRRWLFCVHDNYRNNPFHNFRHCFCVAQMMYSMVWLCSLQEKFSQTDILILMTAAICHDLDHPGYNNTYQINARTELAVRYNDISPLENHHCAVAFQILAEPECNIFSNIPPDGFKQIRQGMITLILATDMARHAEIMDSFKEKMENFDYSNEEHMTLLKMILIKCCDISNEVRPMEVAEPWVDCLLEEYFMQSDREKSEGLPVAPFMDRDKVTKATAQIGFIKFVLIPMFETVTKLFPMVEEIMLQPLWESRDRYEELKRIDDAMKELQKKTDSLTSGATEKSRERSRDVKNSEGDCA
Sequence of 3',5'-cyclic-AMP phosphodiesterase 7B (Q9NP56 whole entry): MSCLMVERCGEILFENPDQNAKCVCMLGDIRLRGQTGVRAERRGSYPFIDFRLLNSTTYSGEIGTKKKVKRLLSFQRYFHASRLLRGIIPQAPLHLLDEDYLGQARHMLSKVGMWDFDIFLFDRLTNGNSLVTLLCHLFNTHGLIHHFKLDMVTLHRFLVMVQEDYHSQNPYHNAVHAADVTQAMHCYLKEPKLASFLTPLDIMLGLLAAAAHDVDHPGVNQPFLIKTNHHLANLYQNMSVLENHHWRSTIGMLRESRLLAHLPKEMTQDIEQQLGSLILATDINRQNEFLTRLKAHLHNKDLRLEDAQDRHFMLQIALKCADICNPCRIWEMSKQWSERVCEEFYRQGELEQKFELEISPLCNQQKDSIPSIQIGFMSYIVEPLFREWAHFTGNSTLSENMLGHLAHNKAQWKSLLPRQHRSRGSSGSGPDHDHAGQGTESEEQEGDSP
Sequence of cGMP-dependent 3',5'-cyclic phosphodiesterase (O00408 whole entry): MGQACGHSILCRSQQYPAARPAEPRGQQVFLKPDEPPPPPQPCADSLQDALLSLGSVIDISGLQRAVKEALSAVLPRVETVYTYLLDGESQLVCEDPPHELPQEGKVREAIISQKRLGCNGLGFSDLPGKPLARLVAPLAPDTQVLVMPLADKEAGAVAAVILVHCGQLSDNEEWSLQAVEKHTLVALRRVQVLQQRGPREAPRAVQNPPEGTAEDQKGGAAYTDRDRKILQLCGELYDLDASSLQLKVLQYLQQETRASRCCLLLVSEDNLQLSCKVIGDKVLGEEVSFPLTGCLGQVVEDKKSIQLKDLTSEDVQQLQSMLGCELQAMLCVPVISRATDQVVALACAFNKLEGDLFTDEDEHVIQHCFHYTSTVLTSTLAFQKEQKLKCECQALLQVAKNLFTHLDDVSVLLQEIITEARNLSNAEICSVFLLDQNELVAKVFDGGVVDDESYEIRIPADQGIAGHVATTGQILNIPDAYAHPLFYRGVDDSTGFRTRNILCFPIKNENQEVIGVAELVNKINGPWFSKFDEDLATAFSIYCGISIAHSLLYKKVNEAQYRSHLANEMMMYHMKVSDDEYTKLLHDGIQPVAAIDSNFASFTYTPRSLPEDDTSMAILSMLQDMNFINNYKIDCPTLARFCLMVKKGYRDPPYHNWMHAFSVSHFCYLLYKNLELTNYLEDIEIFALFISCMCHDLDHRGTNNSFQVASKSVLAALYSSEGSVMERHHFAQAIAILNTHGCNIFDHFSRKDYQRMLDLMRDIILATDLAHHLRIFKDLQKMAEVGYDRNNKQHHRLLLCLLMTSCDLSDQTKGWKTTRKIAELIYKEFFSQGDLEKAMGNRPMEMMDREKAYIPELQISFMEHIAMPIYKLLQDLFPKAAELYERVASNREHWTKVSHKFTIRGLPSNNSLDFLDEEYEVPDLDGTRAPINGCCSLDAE
Sequence of 3',5'-cyclic-AMP phosphodiesterase 4D (Q08499 whole entry): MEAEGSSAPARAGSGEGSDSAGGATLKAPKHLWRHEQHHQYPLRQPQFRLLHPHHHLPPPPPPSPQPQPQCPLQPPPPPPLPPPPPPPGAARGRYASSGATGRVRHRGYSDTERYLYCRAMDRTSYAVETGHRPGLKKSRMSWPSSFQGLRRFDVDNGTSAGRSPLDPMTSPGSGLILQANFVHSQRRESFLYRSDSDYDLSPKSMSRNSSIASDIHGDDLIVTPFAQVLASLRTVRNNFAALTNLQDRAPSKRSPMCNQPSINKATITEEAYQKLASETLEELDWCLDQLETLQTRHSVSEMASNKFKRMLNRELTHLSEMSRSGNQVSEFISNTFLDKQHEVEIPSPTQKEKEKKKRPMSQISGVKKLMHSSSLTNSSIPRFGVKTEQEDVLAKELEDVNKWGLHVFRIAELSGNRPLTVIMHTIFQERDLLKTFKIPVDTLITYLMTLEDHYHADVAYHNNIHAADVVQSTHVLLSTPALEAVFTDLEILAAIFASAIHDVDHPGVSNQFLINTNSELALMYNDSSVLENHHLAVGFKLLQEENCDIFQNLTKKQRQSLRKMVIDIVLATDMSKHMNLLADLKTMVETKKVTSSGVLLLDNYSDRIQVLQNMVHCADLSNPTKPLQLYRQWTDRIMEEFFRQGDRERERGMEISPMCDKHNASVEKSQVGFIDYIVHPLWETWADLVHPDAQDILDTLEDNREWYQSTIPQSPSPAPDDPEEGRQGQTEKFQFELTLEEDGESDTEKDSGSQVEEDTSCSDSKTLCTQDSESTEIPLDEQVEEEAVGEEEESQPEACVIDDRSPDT
Sequence of cGMP-inhibited 3',5'-cyclic phosphodiesterase 3A (Q14432 whole entry): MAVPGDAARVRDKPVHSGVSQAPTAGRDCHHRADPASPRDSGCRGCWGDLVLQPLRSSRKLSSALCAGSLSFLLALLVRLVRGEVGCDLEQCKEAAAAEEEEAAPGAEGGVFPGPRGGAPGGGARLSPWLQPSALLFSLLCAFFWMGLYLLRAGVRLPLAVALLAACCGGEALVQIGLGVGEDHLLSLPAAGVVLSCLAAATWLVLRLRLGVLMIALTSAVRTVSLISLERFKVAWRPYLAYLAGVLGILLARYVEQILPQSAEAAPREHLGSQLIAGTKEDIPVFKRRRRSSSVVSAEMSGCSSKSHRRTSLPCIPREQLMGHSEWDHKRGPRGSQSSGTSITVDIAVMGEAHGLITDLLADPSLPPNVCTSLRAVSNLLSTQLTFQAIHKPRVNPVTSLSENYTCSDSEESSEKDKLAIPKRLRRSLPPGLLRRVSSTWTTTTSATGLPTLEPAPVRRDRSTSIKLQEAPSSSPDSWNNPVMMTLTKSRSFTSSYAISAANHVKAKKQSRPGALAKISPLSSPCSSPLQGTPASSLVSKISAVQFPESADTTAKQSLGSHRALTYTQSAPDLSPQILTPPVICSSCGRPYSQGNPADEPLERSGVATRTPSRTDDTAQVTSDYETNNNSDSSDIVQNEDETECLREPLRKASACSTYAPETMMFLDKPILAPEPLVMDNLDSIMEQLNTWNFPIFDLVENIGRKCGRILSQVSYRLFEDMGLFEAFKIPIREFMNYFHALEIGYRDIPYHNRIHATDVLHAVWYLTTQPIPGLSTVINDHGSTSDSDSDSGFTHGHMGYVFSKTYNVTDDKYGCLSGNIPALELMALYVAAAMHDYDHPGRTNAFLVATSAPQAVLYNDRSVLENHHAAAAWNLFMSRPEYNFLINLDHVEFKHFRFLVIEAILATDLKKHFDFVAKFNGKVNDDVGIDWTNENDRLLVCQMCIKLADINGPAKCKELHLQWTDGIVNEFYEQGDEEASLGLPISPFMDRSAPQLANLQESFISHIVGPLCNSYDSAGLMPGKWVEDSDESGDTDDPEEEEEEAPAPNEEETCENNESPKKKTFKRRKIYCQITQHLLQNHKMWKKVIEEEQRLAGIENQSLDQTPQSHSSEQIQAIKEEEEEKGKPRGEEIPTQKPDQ
Sequence of High affinity cAMP-specific and IBMX-insensitive 3',5'-cyclic phosphodiesterase 8B (O95263 whole entry): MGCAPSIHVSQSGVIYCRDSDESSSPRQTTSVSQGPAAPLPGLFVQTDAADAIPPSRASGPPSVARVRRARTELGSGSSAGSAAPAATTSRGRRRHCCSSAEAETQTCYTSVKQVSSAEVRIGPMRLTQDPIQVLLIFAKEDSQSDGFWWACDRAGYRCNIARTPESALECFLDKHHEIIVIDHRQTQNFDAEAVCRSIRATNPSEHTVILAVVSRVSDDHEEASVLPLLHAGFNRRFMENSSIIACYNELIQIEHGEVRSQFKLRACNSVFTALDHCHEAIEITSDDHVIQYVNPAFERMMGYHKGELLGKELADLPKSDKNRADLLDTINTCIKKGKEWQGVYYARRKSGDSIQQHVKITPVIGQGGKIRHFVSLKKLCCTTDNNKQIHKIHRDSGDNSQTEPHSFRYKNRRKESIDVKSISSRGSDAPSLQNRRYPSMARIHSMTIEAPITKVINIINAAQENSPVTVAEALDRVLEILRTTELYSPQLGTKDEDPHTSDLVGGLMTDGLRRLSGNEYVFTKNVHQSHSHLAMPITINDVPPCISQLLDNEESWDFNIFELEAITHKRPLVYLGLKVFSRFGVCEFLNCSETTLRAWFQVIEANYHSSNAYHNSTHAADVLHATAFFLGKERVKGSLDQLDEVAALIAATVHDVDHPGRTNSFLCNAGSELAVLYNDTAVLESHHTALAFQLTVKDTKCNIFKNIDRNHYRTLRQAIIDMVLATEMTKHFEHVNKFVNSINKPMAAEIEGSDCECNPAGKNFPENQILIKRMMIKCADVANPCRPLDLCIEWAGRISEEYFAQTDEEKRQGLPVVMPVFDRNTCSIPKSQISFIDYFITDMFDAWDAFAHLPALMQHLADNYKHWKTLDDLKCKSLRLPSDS

- Papp A→B [1]: 21.5 ×10⁻⁶ cm/s
SMILES: Cn1ncc(-c2nn(C)c3ncnc(N4CCC4)c23)c1-c1ccc(C(F)(F)F)cc1

- Papp A→B [1]: 42 ×10⁻⁶ cm/s
- Kp at 2 h ([2]; Wistar Han, brain and plasma, read-out: BPR): 0.34
- fraction unbound [3]: 0.23
- fraction unbound [4]: 0.17
- fraction unbound [5]: 0.29
SMILES: COc1ccc(-c2c(-c3nc(C)n4ncnc(N5CCC5)c34)cnn2C)c(C)c1

- IC50 [6]: > 30 µM
- IC50 [7]: 3.9 µM
- IC50 [8]: > 30 µM
- IC50 [9]: > 30 µM
- Papp A→B [1]: 21 ×10⁻⁶ cm/s
- Activity [10]: Active
- IC50 [11]: 12 µM
- BPR ([2]; brain, 2 h): 1.56
- fraction unbound [3]: 0.17
- fraction unbound [4]: 0.077
- IC50 [12]: 26 µM
- IC50 [13]: > 10 µM
- fraction unbound [5]: 0.24
- IC50 [14]: > 10 µM
- IC50 [15]: 0.00053 µM
SMILES: Cc1nc(-c2cnn(C)c2-c2ccc(C(F)(F)F)cc2)c2c(N3CC(F)C3)ncnn12

- Drug uptake [16]: Not Active
- Drug uptake [17]: Active
- Drug uptake [18]: Active
- Drug uptake [19]: Active
SMILES: Cc1nc(-c2cnn(C)c2-c2ccc(C(F)(F)F)cc2)c2c(N3CC([18F])C3)ncnn12
